The text below walks through data of ChEMBL document CHEMBL4364267, “Hydrogen sulfide donating ent-kaurane and spirolactone-type 6,7-seco-ent-kaurane derivatives: Design, synthesis and antiproliferative properties” (Eur J Med Chem, 2019).

For assay [1], the system named is Bel-7402. Description: Antiproliferative activity against human Bel7402 cells assessed as reduction in cell viability after 72 hrs by MTT assay. Type of assay: functional, cell-based. As to conditions: Bel-7402, 72 h. The method, boiled down:
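MTT assay over 72 h, compounds at 64, 16, 4, 1, 0.25, 0.0625 and 0.015625 μM. MTT solution (5 mg/mL) and DMSO added afterwards, 10 min at room temperature, absorbance read at 490 nm. IC50 calculated as the mean ± SD of three independent experiments.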
For orientation: Tetrazolium dyes change colour on reduction, which living cells bring about.

Assay [2] relates to Bel-7402. Description: Cell cycle arrest in human Bel7402 cells assessed as accumulation of cells at G1 phase at 0.45 uM after 48 hrs by propidium iodide/RNase staining based flow cytometric analysis (reference value: 30.95%). Type of assay: functional. In general terms: A flow cytometer gives signals particle by particle.
In assay [3] the test system is Bel-7402. Description: Cell cycle arrest in human Bel7402 cells assessed as accumulation of cells at S phase at 0.45 uM after 48 hrs by propidium iodide/RNase staining based flow cytometric analysis (reference value: 39.09%). Type of assay: functional.
Assay [4] relates to Bel-7402. Description: Cell cycle arrest in human Bel7402 cells assessed as accumulation of cells at G1 phase at 1.80 uM after 48 hrs by propidium iodide/RNase staining based flow cytometric analysis (reference value: 30.95%). Type of assay: functional.
The test system of assay [5] is Bel-7402. Description: Cell cycle arrest in human Bel7402 cells assessed as accumulation of cells at G2 phase at 1.80 uM after 48 hrs by propidium iodide/RNase staining based flow cytometric analysis (reference value: 29.97%). Type of assay: functional.
For assay [6], the system named is Bel-7402. Description: Cell cycle arrest in human Bel7402 cells assessed as accumulation of cells at S phase at 1.80 uM after 48 hrs by propidium iodide/RNase staining based flow cytometric analysis (reference value: 39.09%). Type of assay: functional.
The test system of assay [7] is Bel-7402. As to the kind of experiment: Induction of morphological changes in human Bel7402 cells assessed as chromatin shrinkage at 0.45 to 1.80 uM after 48 hrs by Hoechst 33258 staining-based fluorescent microscopic analysis. Type of assay: functional, cell-based. The method, boiled down: (§1)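 Bel-7402 cells cultured 24 h in 6-well plates at 37 °C, then exposed 48 h to 0, 0.45, 0.90 or 1.80 μM. Harvested by mild trypsinization and washed twice with PBS. Stained with Hoechst 33258 (2 mg/mL) for 15 min at room temperature in the dark, washed, and viewed by fluorescence microscopy.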

For assay [8], the system named is Bel-7402. As to the kind of experiment: Induction of morphological changes in human Bel7402 cells assessed as nuclear fragmentation at 0.45 to 1.80 uM after 48 hrs by Hoechst 33258 staining-based fluorescent microscopic analysis. Type of assay: functional, cell-based. In outline: as §1
The test system of assay [9] is Bel-7402. Description: Induction of apoptosis in human Bel7402 cells assessed as early apoptotic cells at 0.45 uM after 48 hrs by Annexin V-FITC/propidium iodide staining based flow cytometry (reference value: 2.09%). Type of assay: functional. In outline: (§2)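 Bel-7402 cells in 6-well plates treated with 0, 0.45, 0.90 or 1.80 μM, washed twice with PBS and resuspended in annexin V binding buffer. Stained with annexin V-FITC and PI for 15 min at room temperature in the dark, then analysed by flow cytometry. Methods state 24 h exposure; the figure legend states 48 h.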

Assay [10] deals with Bel-7402. As to the kind of experiment: Induction of apoptosis in human Bel7402 cells assessed as late apoptotic cells at 0.45 uM after 48 hrs by Annexin V-FITC/propidium iodide staining based flow cytometry (reference value: 0.68%). Type of assay: functional. The method, boiled down: as §2
Assay [11] has as its system Bel-7402. As to the kind of experiment: Induction of apoptosis in human Bel7402 cells assessed as necrotic cells at 0.45 uM after 48 hrs by Annexin V-FITC/propidium iodide staining based flow cytometry (reference value: 0.01%). Type of assay: functional. The method, boiled down:
as §2

The test system of assay [12] is Bel-7402. As to the kind of experiment: Induction of apoptosis in human Bel7402 cells assessed as early apoptotic cells at 0.90 uM after 48 hrs by Annexin V-FITC/propidium iodide staining based flow cytometry (reference value: 2.09%). Type of assay: functional. In outline: as §2
The test system of assay [13] is Bel-7402. Description: Induction of apoptosis in human Bel7402 cells assessed as viable cells at 1.80 uM after 48 hrs by Annexin V-FITC/propidium iodide staining based flow cytometry (reference value: 97.22%). Type of assay: functional. As to conditions: Bel-7402, 48 h, read-out: Activity. In outline:
as §2

In assay [14] the test system is Bel-7402. As to the kind of experiment: Induction of apoptosis in human Bel7402 cells assessed as necrotic cells at 1.80 uM after 48 hrs by Annexin V-FITC/propidium iodide staining based flow cytometry (reference value: 0.01%). Type of assay: functional. In outline: as §2
In assay [15] the test system is Bel-7402. Description: Induction of mitochondrial membrane potential loss in human Bel7402 cells assessed as cell population with mitochondrial membrane potential collapse at 0.90 uM after 48 hrs by JC1 staining-based flow cytometry analysis (reference value: 1.28%). Type of assay: functional. The method, boiled down: (§3)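 Bel-7402 cells in 6-well plates exposed for 48 h to 0, 0.45, 0.90 or 1.80 μM, DMSO as vehicle. Washed with PBS and stained with JC-1 at room temperature in the dark. Cells with collapsed membrane potential counted by flow cytometry.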

Assay [16] deals with Bel-7402. As to the kind of experiment: Induction of mitochondrial membrane potential loss in human Bel7402 cells assessed as cell population with mitochondrial membrane potential collapse at 1.80 uM after 48 hrs by JC1 staining-based flow cytometry analysis (reference value: 1.28%). Type of assay: functional. The method, boiled down: as §3
Assay [17] relates to Bel-7402. As to the kind of experiment: Induction of mitochondrial membrane potential depolarization in human Bel7402 cells after 48 hrs by JC1 staining-based flow cytometry analysis. Type of assay: functional, cell-based. The method, boiled down:
as §3

The subject of assay [18] is Bel-7402. Description: Induction of apoptosis in human Bel7402 cells assessed as increase in Bax expression at 0.90 to 1.80 uM after 48 hrs by Western blot analysis. Type of assay: functional, cell-based.
The subject of assay [19] is Bel-7402. As to the kind of experiment: Induction of apoptosis in human Bel7402 cells assessed as increase in cleaved caspase-3 expression at 0.90 to 1.80 uM after 48 hrs by Western blot analysis. Type of assay: functional, cell-based. On the technique in general: In western blotting, separated proteins are transferred to a membrane and probed.
For assay [20], the system named is Bel-7402. As to the kind of experiment: Induction of apoptosis in human Bel7402 cells assessed as increase in cleaved PARP expression at 0.45 to 1.80 uM after 48 hrs by Western blot analysis. Type of assay: functional, cell-based.
For assay [21], the system named is Bel-7402. Description: Induction of apoptosis in human Bel7402 cells assessed as reduction in Bcl-xl expression at 0.90 to 1.80 uM after 48 hrs by Western blot analysis. Type of assay: functional, cell-based.

Molecules are shown by their SMILES. Calls of active or inactive are those of the source. The rule behind the calls is not given here.

As a reminder, the IC50 is the concentration at which inhibition is half-maximal. Take `C=C1C(=O)[C@@]23C(=O)OC[C@]4(C(=O)CCC(C)(C)[C@H]4C=O)[C@@H]2CC[C@@H]1[C@H]3OC(=O)CCCC(=O)Oc1ccc(-c2cc(=S)ss2)cc1`: the IC50 in the assay with Bel-7402 [1] stood at 880 nM. The Activity came to 37.37% in the assay on Bel-7402 [2]; 40.42% in the assay with Bel-7402 [3]; 49.56% in the assay on Bel-7402 [4]; 15.91% in the assay with Bel-7402 [5]; 34.52% in the assay with Bel-7402 [6]; 9.92% in the assay on Bel-7402 [9]. Further, the Activity in the assay with Bel-7402 [10] turned out to be 7.73%; in the assay on Bel-7402 [11], 0.11%; in the assay with Bel-7402 [12], 15.17%; in the assay with Bel-7402 [14] it was 1.05%; in the assay on Bel-7402 [15], 30.96%; with Bel-7402 [16], 58.59%. The Activity entry with Bel-7402 [17] was “Dose-dependent effect”. The result in the assay with Bel-7402 [7], in the assay on Bel-7402 [8], in the assay with Bel-7402 [18], in the assay with Bel-7402 [19], in the assay on Bel-7402 [20] and in the assay with Bel-7402 [21] was Active. Further, the viability at 1.8 µM in the assay on Bel-7402 [13] is 43.6%.
